A selection: hits, their analogues and other compounds. The true share with any hit is near 2.5%.
Diaph act CS: counter-screen for diaphorase-based assays: diaphorase activators and chemical reducers; Diaphorase/resazurin coupled assay, resorufin fluorescence, 16 min; active compounds read high; 1 = vehicle wells, 0 = NADH-free wells; activation factor at 20 µM; hit rate 0.005% among 190,000;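 active means diaphorase activity raised at least twofold by the compound at 20 µM; inactive means activation factor below 2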
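Material: purified diaphorase enzyme from Clostridium kluyveri; Also added: 0.114 mM NADH and 0.1 mM resazurin, final amounts; Doses: single compound dose of 20 µM, 1% DMSO final; Times: 16 min enzyme reaction, ambient temperature; Detection: resorufin fluorescence, excitation 544 nm, emission 590 nm; Measure: increased resorufin signal from activators or reducing compounds.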
PMI act hi M6P: increases human PMI activity with near-saturating mannose 6-phosphate. hit rate 0.34% among 190,000. activation factor at 20 µM. coupled PMI enzyme assay, resazurin fluorescence, 20 min; active compounds read high; 1 = untreated enzyme, 0 = substrate-free blank. P34949;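 active means activation factor of 2 or more at 20 µM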
Target sequence (P34949 whole entry, looked up): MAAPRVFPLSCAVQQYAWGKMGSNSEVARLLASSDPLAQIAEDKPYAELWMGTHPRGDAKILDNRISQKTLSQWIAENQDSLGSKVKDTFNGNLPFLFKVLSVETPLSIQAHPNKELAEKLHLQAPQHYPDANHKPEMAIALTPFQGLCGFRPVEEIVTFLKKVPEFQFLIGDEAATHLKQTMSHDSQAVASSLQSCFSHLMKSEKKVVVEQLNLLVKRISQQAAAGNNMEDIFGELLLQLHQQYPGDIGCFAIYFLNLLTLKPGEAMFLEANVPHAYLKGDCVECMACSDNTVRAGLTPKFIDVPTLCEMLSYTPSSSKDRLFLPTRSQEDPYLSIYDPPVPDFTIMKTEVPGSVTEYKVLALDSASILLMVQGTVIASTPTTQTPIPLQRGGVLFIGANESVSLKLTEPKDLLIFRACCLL
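Material: human phosphomannose isomerase with PGI, G6PDH, diaphorase coupling enzymes / Reagent: Man-6-P substrate 1.0 mM / Dosing: single compound dose of 20 µM, 1% DMSO final / Incubation: enzyme reaction with compound 20 min at room temperature / Signal: resorufin fluorescence (Ex 544/Em 590 nm) from resazurin via diaphorase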
FLuc act counter: affects firefly luciferase, flagging false hits in luciferase stimulation screens; AID 1027; 200,000 tested, under 10 active; activation factor at 10 µM; P08659; ATPlite luciferase biochemical, luminescence, 10 min; 0 = ATP-free wells, 1 = DMSO control;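 active means luciferase activation factor, scaled between plate controls, of at least 2 with compound at 10 µM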
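System: cell-free luciferase reagent; medium: PBS as buffer for the ATP substrate; doses: test compounds dosed from 2 mM stocks in 100% DMSO; incubation: 10 min, room temperature; measured by: luminescence from luciferase reaction; read-out: luciferase activation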
FLuc inhib CS: counter-screen for luciferase assay inhibitors: firefly luciferase inhibition; P08659; ATPLite firefly luciferase biochemical luminescence, 10 min; inhibition, % at 10 µM; hit rate 1.5% among 200,000;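 active means inhibition above about 50% when tested at 10 µM, limit read from the data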
PMI act: activators of human phosphomannose isomerase | activation factor at 20 µM | hit rate 0.005% among 190,000 | purified human PMI, coupled resazurin fluorescence, 20 min; active compounds read high; 1 = vehicle control, 0 substrate-free wells;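 active means activation factor of 2 or more at 20 µM, relative to plate controls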
Diaph inh CS: inhibits diaphorase or chemically oxidizes, flagging diaphorase assay artifacts | diaphorase resazurin-to-resorufin fluorescence, NADH, 16 min; bacterial (C. kluyveri) enzyme, not human | inhibition, % at 20 µM | hit rate 0.69% among 190,000 | AID 1217;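 active means primary screen inhibition at 20 µM above a set limit, cut at about 50% in these data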
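Assay system: diaphorase enzyme from Clostridium kluyveri; Input: enzyme working solution with 0.14 U/mL diaphorase; Timing: 16 min at room temperature; Technique: resorufin fluorescence, excitation 544 nm, emission 590 nm; Benchmarks: positive control minus NADH, DMSO neutral control.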
Hits are given with their value; – = inactive.

SMILES	Diaph act CS	PMI act hi M6P	FLuc act counter	FLuc inhib CS	PMI act	Diaph inh CS
COc1ccc(NC(=S)c2ccc(N(C)C)cc2)cc1	–	–	–	–	–	–
COc1ccc(NC(=O)c2cc3c(=O)n4ccccc4nc3n2C)c(OC)c1	–	–	–	–	–	–
Nn1c(-c2ccccc2Cl)nnc1-c1ccccc1Cl	–	2.2	–	–	–	–
CC[n+]1c(/C=C(\C)SC)sc2ccccc21	–	2	–	–	–	–
CC(=O)Nc1ccc(-c2nnc(SCc3c(C)cc(C)cc3C)n2C)cc1	–	–	–	–	–	–
N/C(=N\OC(=O)CCC1CCCC1)c1ccccn1	–	–	–	84	–	–
CCC(C)(C)n1nnnc1C(c1cc2cc(OC)ccc2[nH]c1=O)N1CCc2ccccc21 (configuration not stated)	–	–	–	–	–	–
CC1=C(C(N)=O)C(c2ccccc2F)NC(=O)N1 (configuration not stated)	–	–	–	–	–	–
CO[C@H]1C=CO[C@@]2(C)Oc3c(C)c(O)c4c(O)c(c(C=NN5CCN(C6CCCC6)CC5)c(O)c4c3C2=O)NC(=O)C(C)=CC=C[C@H](C)[C@H](O)[C@@H](C)[C@@H](O)[C@@H](C)[C@H](OC(C)=O)[C@@H]1C	–	–	–	–	–	84.4
CCN(CC)c1ccc(/C=N/O)cc1	–	–	–	–	–	–
O=C(Nc1cccc(N=Cc2cc(Br)cc(Br)c2O)c1)c1ccco1	–	–	–	–	–	55
Cc1ccc(C(=O)/C=C/C(=O)c2ccc(C)cc2)cc1	–	–	–	–	–	–
Cc1c(C(=O)Nc2ccccc2)cn2c(nc3ccccc32)c1C#N	–	–	–	–	–	–
Cc1ccc(OCC(=O)NN=C2c3ccccc3-c3ccccc32)cc1	–	–	–	–	–	–
CCCCCCCCCCCC(=O)N/N=C/c1ccco1	–	–	–	–	–	–
NS(=O)(=O)c1ccc(CNC(=O)c2csc3c2CCCC3)cc1	–	–	–	–	–	85
CCC(=O)Nc1cccc(C(=O)OCC(=O)c2ccccc2Cl)c1	–	–	–	–	–	–
O=C(COC(=O)/C=C/c1ccc(F)cc1)Nc1ccccc1-c1ccccc1	–	–	–	–	–	–
COc1ccc(OC)c(N/C(C)=C/C(=O)c2ccccc2)c1	–	–	–	76	–	–
Cc1ccc(C(=O)/C=C/Nc2ccccc2C(N)=O)cc1	–	–	–	97	–	–
CC(/C=C/c1ccc(N(C)C)cc1)=N\N=C(/N)SC1CC(=O)N(c2ccc(C(=O)O)cc2)C1=O (configuration not stated)	–	–	–	69	–	–
Nc1nn2c(-c3ccccc3)cc(=O)[nH]c2c1N=Nc1ccc(Br)cc1	–	–	–	–	–	–
Clc1ccccc1-c1nnc(-c2cccs2)o1	–	–	–	57	–	–
Cc1ccc(C(=O)NCCc2ccc(F)cc2)s1	–	–	–	–	–	–
Cc1cc(C(=O)CSc2cccc[n+]2[O-])c(C)n1-c1ccccc1	–	–	–	80.3	–	–
SMILES	Diaph act CS	PMI act hi M6P	FLuc act counter	FLuc inhib CS	PMI act	Diaph inh CS
O=[N+]([O-])c1cc2oc3c(c2c(C=NCc2ccccc2)c1O)CCCC3	–	–	–	–	–	–
COc1cc(-c2nc(S(=O)(=O)c3ccc(C)cc3)c(N3CCOCC3)o2)cc(OC)c1OC	–	–	–	–	–	–
C/C(=N\NC(=O)C1COc2ccccc2O1)c1cc2ccccc2o1 (configuration not stated)	–	–	–	–	–	–
Cc1cccc(Nc2nc(-c3cccs3)cs2)n1	–	–	–	–	–	–
CC(C)c1ccc(C(N)=S)cc1	–	–	–	–	–	–
CC(C)C(=O)Nc1cccc(-c2nc3ccccc3c(=O)o2)c1	–	–	–	–	–	–
O=C(N=Nc1c(O)n(Cc2ccccc2)c2ccccc12)c1ccc(O)cc1	–	–	–	51	–	–
COc1ccccc1-c1ccc(Nc2ccc(C(=O)N3CCOCC3)cc2)nn1	–	–	–	–	–	–
CC(C)Cn1c(/C=C/c2ccccc2)nc2ccccc21	–	–	–	58.4	–	–
CSCc1cc(N2CCOCC2)nc(SCc2ccc(Cl)c(Cl)c2)n1	–	2	–	–	–	–
O=C1CCCCCN1CP(=O)(O)CN1CCOCC1	–	–	–	–	–	–
Cn1c(NCc2ccc(Cl)cc2)nc2ccccc21	–	–	–	50.9	–	–
Cc1cc(C)c(NC(=O)COC(=O)CCc2ccc(S(=O)(=O)N3CCCCC3)cc2)c(C)c1	–	–	–	–	–	–
O=C1c2cccc3c(Nc4ccccc4Cl)c([N+](=O)[O-])cc(c23)C(=O)N1CCO	–	–	–	–	–	56
Oc1ccc(/C=N/Nc2cc(N3CCOCC3)nc(N3CCOCC3)n2)cc1O	–	–	–	–	–	63.7
CCCN(CC1CC1)c1nc(N)c2c(N)nc(OC)cc2c1C#N	–	–	–	–	–	52
CC(=O)n1cc([C@@H]2C=C(C(=O)N3CCN(Cc4ccccc4)CC3)O[C@H](OCc3ccc(CO)cc3)C2)c2ccccc21	–	–	–	–	–	59
O=C(Nc1ccccc1)c1ccccc1O	–	–	–	–	–	–
CCOc1ccc(Cc2noc3c2C(=O)CC(C)(C)C3)cc1OCC	–	–	–	–	–	–
O=C(O)C1CC=CCC1C(=O)NNc1ccccc1 (configuration not stated)	–	2.7	–	–	–	–
Cc1ccc2[nH]nc(C(=O)N3CCCC(C(=O)c4ccc(Cl)cc4)C3)c2c1 (configuration not stated)	–	–	–	–	–	–
CC/C(=N/O)c1cnnc(SC)n1	–	–	–	–	–	–
CCc1ccc(N=C2N=C(N)c3ccccc32)cc1	–	–	–	92	–	–
O=C(CN1CCCc2ccccc21)NC(=O)NC1CCCCC1	–	–	–	–	–	–
COc1ccc2oc(=N)c(C(=O)Nc3ccccc3)cc2c1	–	–	–	64	–	–
COc1cc(-c2cc(-c3ccc(F)cc3)nc(N)c2C#N)ccc1O	–	–	–	–	–	–
CSc1nnc2c3cc(C)ccc3n(Cc3ccccc3)c2n1	–	–	–	–	–	–
O=C(Nc1cccc(Br)c1)c1cc2ccccc2o1	–	–	–	–	–	–
CCCCNC(=O)c1ccc2nc(-c3ccco3)c(-c3ccco3)nc2c1	–	–	–	–	–	53
COc1ccc(OC)c2[nH]c(=O)c(CCNC(=O)c3cc4ccccc4o3)cc12	–	–	–	–	–	58.5

Source: PubChem
